The source made the active and inactive calls. The calls are words filed in the database; no cut-off is given here.
Columns and labels:
Leishmania amazonensis = assay: Antileishmanial activity against Leishmania amazonensis LV9 ([…]/M1841) amastigotes infected in mouse macrophage after 30 hrs by MTT assay; assay type: functional, organism-based
Summary of the method: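 Intracellular amastigotes of L. amazonensis LV9 (MPROB/BR/1972/M1841), isolated from lesions and purified, grown inside murine macrophages. Compounds incubated with infected macrophages for 30 h. IC50 reported.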

HL-60 [1] = assay: Induction of apoptosis in human HL60 cells assessed as fold activation of caspase 3/7 at 10 uM; assay type: functional
Summary of the method: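 HL60 human leukemia cells treated with compound. Caspase 3/7 activity measured with DEVD-AMC substrate and given as fold activation at the optimal compound concentration.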

KB [2] = assay: Growth inhibition of human KB cells […] after 72 hrs by MTS assay; assay type: functional
Summary of the method: (§1)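 KB human buccal carcinoma cells incubated with chalcone for 72 h. Growth read by MTS assay and expressed as percent inhibition of cell growth.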

Leishmania donovani = assay: Antileishmanial activity against Leishmania donovani MHOM/ET/1967/HU3 (LV9) promastigotes after 72 hrs by MTT assay; assay type: functional, organism-based
Summary of the method: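 Promastigotes of L. donovani LV9 clone (MHOM/ET/67/HU3) exposed to drug for 72 h. Viability read by MTT assay and IC50 derived.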

[3] = Inhibition of tubulin assembly assessed as ratio of IC50 for drug to IC50 for deoxypodophyllotoxin
[4] = Inhibition of tubulin assembly
Summary of the method: (§2)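 Tubulin assembly followed by the Zavala and Guenard method, with compounds tested at 0.1 mg/ml (about 2 × 10^-4 M). IC50 is expressed as a ratio to the deoxypodophyllotoxin IC50.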

KB [5] = assay: Cytotoxicity against human KB cells; assay type: functional, cell-based; summary of the method: as §1
[6] = Inhibition of tubulin assembly at 200 uM; summary of the method: as §2
[7] = Selectivity index, ratio of IC50 for mouse macrophage to IC50 for Leishmania amazonensis LV9 ([…]/M1841) amastigotes
Summary of the method: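 Selectivity index is the IC50 for cytotoxicity against murine macrophages divided by the IC50 against L. amazonensis LV9 intracellular amastigotes. Amastigotes were assayed after 30 h incubation of infected macrophages with drug.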

HL-60 [8] = assay: Induction of apoptosis in human HL60 cells assessed as fold activation of caspase 3/7 at 100 nM; assay type: functional
Summary of the method: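 HL60 human leukemia cells; caspase 3/7 activation measured using DEVD-AMC substrate; reported as fold activation at the optimal compound concentration.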

KB [9] = assay: Antiproliferative activity against human KB cells after 72 hrs by MTS assay; assay type: functional, cell-based
P388 = assay: Cytotoxicity against mouse P388 cells; assay type: functional, cell-based

| inhibition [6] | Compound | Activity (Leishmania amazonensis) | inhibition (INH) (KB [2]) | IC50 (Leishmania donovani) | Ratio IC50 [3] | IC50 [4] | other results |
| --- | --- | --- | --- | --- | --- | --- | --- |
|  | COc1ccc(/C=C/C(=O)c2c(O)c(OC)c(OC)c(OC)c2OC)cc1O | inactive | 49% | 25 µM | 3.8 | 13 µM | fold change (FC) (HL-60 [1]): 3.2 |
|  | COc1c(O)c(OC)c(C(=O)/C=C/c2ccccc2)c(O)c1OC [PEDICIN] |  |  |  |  | 300 µM | IC50 (KB [5]): 21.2 µM |
| < 30% | COc1ccc(/C=C/C(=O)c2c(OC)c(OC)c(OC)c(OC)c2OC)cc1[N+](=O)[O-] |  | 19% |  |  |  |  |
| < 30% | COc1ccc(/C=C/C(=O)c2c(OC)c(OC)c(OC)c(OC)c2OC)cc1O |  | 22% | 20 µM |  |  |  |
|  | COc1c(O)c(C(=O)/C=C/c2cccc([N+](=O)[O-])c2)c(OC)c(OC)c1OC |  | 31% | 4.4 µM |  |  | Ratio IC50 [7]: 2.5; IC50 (Leishmania amazonensis): 26 µM |
| < 30% | COc1ccc(/C=C/C(=O)c2c(O)c(OC)c(OC)c(OC)c2OC)cc1[N+](=O)[O-] | inactive | 43% | 5.3 µM |  |  | fold change (FC) (HL-60 [1]): 1.2 |
|  | COc1ccc(/C=C/C(=O)c2cc(OC)c(OC)c(OC)c2)cc1[N+](=O)[O-] | inactive | 44% | 2.8 µM |  |  |  |
|  | COc1cc(C(=O)/C=C/c2cccc([N+](=O)[O-])c2)cc(OC)c1OC |  | 29% | 0.4 µM |  |  | Ratio IC50 [7]: 2.8; IC50 (Leishmania amazonensis): 26 µM |
|  | COc1ccc(/C=C/C(=O)c2cc(OC)c(OC)c(OC)c2)cc1O |  | 100% |  | 1.3 | 4.3 µM | fold change (FC) (HL-60 [8]): 3.6; IC50 (KB [9]): 0.017 µM |
|  | COc1ccc(/C=C/C(=O)c2cc(OC)c(OC)c(OC)c2)cc1N |  | 100% |  | 1 | 3.7 µM | fold change (FC) (HL-60 [8]): 3.6; IC50 (KB [9]): 0.031 µM |
| < 30% | COc1ccc(/C=C/C(=O)c2c(OC)c(OC)c(OC)c(OC)c2OC)cc1N |  | 29% |  |  |  |  |
|  | COc1c(O)c(OC)c(OC)c(C(=O)/C=C/c2ccccc2)c1O [ISODIDYMOCARPIN] |  |  |  |  |  | IC50 (P388): 11.1 µM |
|  | COc1ccc(/C=C/C(=O)c2c(O)c(OC)c(OC)c(OC)c2OC)cc1N | inactive | 40% | 44 µM | 4.1 | 14 µM | fold change (FC) (HL-60 [1]): 2.9 |
